According to ChEMBL document CHEMBL1123566, “Synthesis and cardiac electrophysiological activity of 2- and 3-[(substituted phenyl)alkyl]quinuclidines. Structure-activity relationships” (1987):
“And” between values parts separate entries of the source, which are not always exact repeats. Identical values can stand only once.

Assays:
Canis familiaris [1] = organism: Canis familiaris; assay: In vitro electrophysiological evaluation in canine cardiac Purkinje fibres reported as % change for action potential duration at 0.1-30 uM concentration range; assay type: functional, Canis lupus familiaris, Purkinje fiber
Summary of the method: (§1)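 Canine cardiac Purkinje fibres, intracellular microelectrode recording, paced at a basic cycle length of 1 s. APD95 and Vmax read simultaneously. Compound: 10 mM stock in deionized water, diluted into Tyrode's solution, tested over the stated concentration range. Each fibre used once as its own control. Result is % change from control, given at 10 µM or as the maximum with its concentration. M = <10% decrease or an increase in Vmax.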

Canis familiaris [2] = organism: Canis familiaris; assay: In vitro electrophysiological evaluation in canine cardiac ventricular muscle reported as maximum % change for functional refractory period (FRP) at 0.1-100 uM concentration range; set-up: species or system Canis lupus familiaris, Muscle tissue
Canis familiaris [3] = organism: Canis familiaris; assay: (§2) In vitro electrophysiological evaluation in canine cardiac Purkinje fibres reported as % change for action potential duration at 0.1-100 uM concentration range; assay type: functional, Canis lupus familiaris, Purkinje fiber; summary of the method: as §1
Canis familiaris [4] = organism: Canis familiaris; assay: In vitro electrophysiological evaluation in canine cardiac ventricular muscle reported as % change for the functional refractory period (FRP) concentration range of 0.1-100 uM; set-up: species or system Canis lupus familiaris, Muscle tissue
Summary of the method: (§3)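 Canine right ventricle and papillary muscle strips in oxygenated Tyrode's solution, fitted with stimulating and recording electrodes. The extra-stimulus conduction-interval method was adapted for in vitro use. FRP and CT were read from a conduction-interval curve before and after various compound concentrations, and expressed as percent change from control. Compounds were taken from 10 mM deionized-water stock into Tyrode's. Each strip was used once as its own control.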

Canis familiaris [5] = organism: Canis familiaris; assay: In vitro electrophysiological evaluation in canine cardiac Purkinje fibres reported as maximum percent change Vmax concentration range of 0.1-30 uM; assay type: functional; conditions: Canis lupus familiaris; Purkinje fiber; summary of the method: as §1
Canis familiaris [6] = organism: Canis familiaris; assay: In vitro electrophysiological evaluation in canine cardiac Purkinje fibres reported as percent change Vmax concentration range of 1-100 uM; Minimal (<IO%increase or a decrease in CT; Minimal (<IO%increase or a decrease in CT); assay type: functional; conditions: Canis lupus familiaris; Purkinje fiber; summary of the method: as §1
Canis familiaris [7] = organism: Canis familiaris; assay: In vitro electrophysiological evaluation in canine cardiac ventricular muscle reported as % change for conduction time(CT) at 0.1-100 uM concentration range; Minimal (<IO%increase or a decrease in CT); assay type: functional, Canis lupus familiaris, Muscle tissue
Canis familiaris [8] = organism: Canis familiaris; assay: In vitro electrophysiological activity in canine cardiac Purkinje fibres given as maximum % change for action potential duration at 100 uM concentration; assay type: functional, Canis lupus familiaris, Purkinje fiber
Summary of the method: (§4)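 Canine cardiac Purkinje fibres, intracellular recording at 1 s basic cycle length, over cumulative concentration ranges. Compound 10 mM stock in deionized water diluted into Tyrode's. Each fibre used once as its own control. Value is the maximum % change from control in APD at 95% repolarization, with the concentration where it occurred; both values given if a biphasic response (>20% reversal) occurred.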

Canis familiaris [9] = organism: Canis familiaris; assay: In vitro electrophysiological activity in canine cardiac Purkinje fibres given as maximum % change for action potential duration at 0.1-100 uM concentration; assay type: functional, Canis lupus familiaris, Purkinje fiber; summary of the method: as §4
Canis familiaris [10] = organism: Canis familiaris; assay: In vitro electrophysiological activity in canine cardiac Purkinje fibres given as maximum % change for action potential duration at 10 uM concentration; assay type: functional, Canis lupus familiaris, Purkinje fiber; summary of the method: as §4
Canis familiaris [11] = organism: Canis familiaris; assay: In vitro electrophysiological evaluation in canine cardiac Purkinje fibres reported as % change for action potential duration at 1-100 uM concentration range; assay type: functional, Canis lupus familiaris, Purkinje fiber; summary of the method: as §1
Canis familiaris [12] = organism: Canis familiaris; assay: In vitro electrophysiological evaluation in canine cardiac Purkinje fibres reported as percent change Vmax concentration range of 0.1-100 uM; Minimal (<IO%increase or a decrease in CT); assay type: functional; conditions: Canis lupus familiaris; Purkinje fiber; summary of the method: as §1
Canis familiaris [13] = organism: Canis familiaris; assay: In vitro electrophysiological evaluation in canine cardiac Purkinje fibres reported as percent change Vmax concentration range of 0.1-30 uM; assay type: functional; conditions: Canis lupus familiaris; Purkinje fiber; summary of the method: as §1
Canis familiaris [14] = organism: Canis familiaris; assay: In vitro electrophysiological evaluation in canine cardiac ventricular muscle reported as maximum % change for conduction time(CT) at 0.1-100 uM concentration range; Minimal (<IO%increase or a decrease in CT); assay type: functional, Canis lupus familiaris, Muscle tissue; summary of the method: as §3
Canis familiaris [15] = organism: Canis familiaris; assay: In vitro electrophysiological evaluation in canine cardiac Purkinje fibres reported as maximum percent change Vmax concentration range of 1-100 uM; M = Minimal(<IO%increase or a decrease in CT); assay type: functional; conditions: Canis lupus familiaris; Purkinje fiber; summary of the method: as §1
Canis familiaris [16] = organism: Canis familiaris; assay: In vitro electrophysiological evaluation in canine cardiac Purkinje fibres reported as percent change Vmax concentration range of 0.1-100 uM; assay type: functional; conditions: Canis lupus familiaris; Purkinje fiber; summary of the method: as §1
Canis familiaris [17] = organism: Canis familiaris; assay: In vitro electrophysiological activity in canine cardiac Purkinje fibres given as maximum % change for action potential duration t 100 uM concentration; assay type: functional, Canis lupus familiaris, Purkinje fiber; summary of the method: as §4
Canis familiaris [18] = organism: Canis familiaris; assay: In vitro electrophysiological activity in canine cardiac Purkinje fibres given as maximum % change for action potential duration at 95% repolarization at 1 uM concentration; assay type: functional, Canis lupus familiaris, Purkinje fiber; summary of the method: as §4
Canis familiaris [19] = organism: Canis familiaris; assay: as §2; assay type: functional, Canis lupus familiaris, Purkinje fiber; summary of the method: as §1; remark: listed apart in the source

Cl.Clc1ccc(CCCC2CC3CCN2CC3)cc1 (centres undefined)
APD95 (Canis familiaris [1]): 30%
FRP (Canis familiaris [2]): 25%
APD95 (Canis familiaris [3]): 21% and 12%
FRP (Canis familiaris [4]): 25%
Vmax (Canis familiaris [5]): < 10%
Vmax (Canis familiaris [6]): < 10%
CT (Canis familiaris [7]): <10%
APD95 (Canis familiaris [8]): 21%
APD95 (Canis familiaris [9]): 13%
APD95 (Canis familiaris [10]): 30% and 12%
APD95 (Canis familiaris [11]): -20%
Vmax (Canis familiaris [12]): -13% and < 10%
Vmax (Canis familiaris [13]): -23%
CT (Canis familiaris [14]): <10%
Vmax (Canis familiaris [15]): < 10%
Vmax (Canis familiaris [16]): -10%
APD95 (Canis familiaris [17]): -20%
APD95 (Canis familiaris [18]): 40%
APD95 (Canis familiaris [19]): 2%
